Experimental data: ChEMBL document CHEMBL4396944, “A fluorogenic H2S-triggered prodrug based on thiolysis of the NBD amine” (Bioorg Med Chem Lett, 2019)
Calls of active or inactive are those of the source. No cut-off for these calls is given here.

Tests used:
[1] = tested on: Escherichia coli; assay: Antibacterial activity against Escherichia coli BL21(DE3) incubated for 12 hrs by UV-Vis spectrophotometric analysis; type: functional, organism-based
Outline: (§1)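 E. coli grown in LB medium with the prodrug added, alone or together with 50 µM Na2S (H2S source) or 5 mM L-Cys. Cultures were incubated for 12 h, at 37 °C where stated, and growth was read as OD600 per sample. Controls: Na2S or L-Cys alone, and 30 nM NBD-SH by-product.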

[2] = tested on: Escherichia coli; assay: Antibacterial activity against Escherichia coli BL21(DE3) at lower concentration incubated for 12 hrs by UV-Vis spectrophotometric analysis; type: functional, organism-based; outline: as §1
[3] = tested on: Escherichia coli; assay: Antibacterial activity against Escherichia coli BL21(DE3) at 30 nM incubated for 12 hrs by UV-Vis spectrophotometric analysis; type: functional, organism-based
Outline: (§2)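 E. coli cultured in LB medium with additions of 30 nM prodrug, 30 nM NBD-SH, 50 µM Na2S, 5 mM L-Cys, or combinations (Na2S or L-Cys plus 30 nM prodrug); incubated 12 h, then bacterial density read as OD600.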

[4] = Solubility of compound in 20 mM PBS buffer at pH 7.4 in presence of Na2S by UV-Vis spectrophotometric analysis; type: physicochemical
[5] = Prodrug activation in pH 7.4 PBS buffer assessed as formation of ciprofloxacin by measuring reaction rate constant at 5 uM in presence of Na2S by fluorescence assay; conditions: pH 7.4, 5 µM
Outline: (§3)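 Fluorescence spectra over time of 5 µM prodrug with 100 µM Na2S in PBS, excitation 280 nm; emission at 415 nm versus time fitted to give kobs; kobs plotted against Na2S concentration, slope of linear fit gives k2.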

[6] = tested on: Escherichia coli; assay: Antibacterial activity against Escherichia coli BL21(DE3) at 30 nM incubated for 12 hrs in presence of H2S by UV-Vis spectrophotometric analysis; type: functional, organism-based; outline: as §2
[7] = Prodrug activation in pH 7.4 PBS buffer assessed as absorption peak for NBD fluorophore formation at 10 uM in presence of Na2S by UV-Vis spectrophotometric analysis; conditions: pH 7.4, 10 µM
Outline: (§4)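 Absorption spectra recorded over time for 10 µM prodrug with 200 µM Na2S in 50 mM PBS, pH 7.4; bands followed at 350, 490 and new 530 nm; kinetics followed by intensity at 560 nm.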

[8] = tested on: Escherichia coli; assay: Antibacterial activity against Escherichia coli BL21(DE3) incubated for 12 hrs in presence of L-Cys by UV-Vis spectrophotometric analysis; type: functional, organism-based; outline: as §2
[9] = Prodrug activation in pH 7.4 PBS buffer at 5 uM incubated for 30 mins in presence of GSH by fluorescence assay; conditions: pH 7.4, 0.5 h
Outline: (§5)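 Fluorescence of prodrug checked in PBS after exposure to millimolar biothiols, 10 mM GSH or 5 mM Cys.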

[10] = Prodrug activation in pH 7.4 PBS buffer assessed as second order rate constant at 10 uM in presence of Na2S by UV-Vis spectrophotometric analysis; conditions: pH 7.4, 10 µM
[11] = tested on: Escherichia coli; assay: Antibacterial activity against Escherichia coli BL21(DE3) at >0.2 uM incubated for 12 hrs by UV-Vis spectrophotometric analysis; type: functional, organism-based
[12] = Prodrug activation in pH 7.4 PBS buffer assessed as absorption peak for ciprofloxacin formation at 10 uM in presence of Na2S by UV-Vis spectrophotometric analysis; conditions: pH 7.4, 10 µM; outline: as §4
[13] = Prodrug activation in pH 7.4 PBS buffer assessed as ciprofloxacin formation by measuring increase in fluorescence at 5 uM in presence of Na2S at 415 nanometer by fluorescence assay; conditions: pH 7.4, 5 µM, TDE = time-dependent effect; outline: as §3
[14] = Prodrug activation in pH 7.4 PBS buffer at 5 uM incubated for 30 mins in presence of Cys by fluorescence assay; conditions: pH 7.4, 0.5 h; outline: as §5
[15] = Prodrug activation in pH 7.4 PBS buffer assessed as ciprofloxacin formation by measuring increase in fluorescence at 5 uM in presence of Na2S at 415 nanometer by fluorescence assay relative to control; conditions: pH 7.4, 5 µM
Outline: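 Prodrug at 5 µM mixed with Na2S (100 µM) in PBS; fluorescence spectra recorded over time, excitation 280 nm. Emission at 415 nm plotted against time and fitted to give k_obs. Repeated at several Na2S concentrations; slope of k_obs versus [Na2S] gives k2.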

[16] = tested on: Escherichia coli; assay: Antibacterial activity against Escherichia coli BL21(DE3) at 30 nM incubated for 12 hrs in presence of GSH by UV-Vis spectrophotometric analysis; type: functional, organism-based
[17] = Prodrug activation in pH 7.4 PBS buffer at 5 uM incubated for 30 mins in presence of 50 to 200 uM H2O2 by fluorescence assay; conditions: pH 7.4, 0.5 h
Outline: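 Fluorescence of prodrug read in PBS after exposure to a range of H2O2 concentrations up to 200 µM.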

[18] = tested on: Escherichia coli; assay: Antibacterial activity against Escherichia coli BL21(DE3) incubated for 12 hrs in presence of Na2S by UV-Vis spectrophotometric analysis; type: functional; outline: as §2

| SMILES | Activity [1] | Activity [2] | Activity [3] | solubility [4] [µM] | K [5] [M⁻¹ s⁻¹] | Activity [6] | Activity [7] [nm] | Activity [8] | Drug metabolism [9] | k2 [10] [M⁻¹ s⁻¹] | Activity [11] | Activity [12] [nm] | Drug metabolism [13] | Drug metabolism [14] | fold change (FC) [15] | Activity [16] | Drug metabolism [17] | MIC [18] [µM] |
| --- | --- | --- | --- | --- | --- | --- | --- | --- | --- | --- | --- | --- | --- | --- | --- | --- | --- | --- |
| O=[N+]([O-])c1ccc(S)c2nonc12 | inactive | inactive |  |  |  |  |  |  |  |  |  |  |  |  |  |  |  |  |
| O=C(O)c1cn(C2CC2)c2cc(N3CCN(c4ccc([N+](=O)[O-])c5nonc45)CC3)c(F)cc2c1=O |  | Active | inactive | 17 | 12 | Active | 490 | Active | Metabolite_Notdetected | 12.9 | Active | 350 | Tde | Metabolite_Notdetected | 62 | inactive | Metabolite_Notdetected | 0.03 |
